A selection: hits, their analogues and other compounds. The true share with any hit is near 2%.
LEDGF integ inh: blockers of LEDGF/p75-dependent integrase strand transfer – biochemical, TR-FRET, high throughput, primary screen. TR-FRET IN-LEDGF/p75 DNA integration, Eu/Cy5. inhibition, % at 3.7 µM. actives 0.64% (n = 370,000). AID 743269, 2014;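 active = inhibition above the screen-wide mean plus 3 SD, cut at about 13% in these data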;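 note: signal is the Cy5 over europium emission ratio at 671 and 618 nm; 0% = plate median of compound wells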
MBD2 DNA inh: inhibitors of MBD2 binding to methylated DNA, primary screen, biochemical, TR-FRET, DNA-binding domain, human | Methyl-CpG-binding domain protein 2 (Homo sapiens), Q9UBB5 | MBD2 binding to methylated oligonucleotide | inhibition, % at 4.4 µM | actives 0.31% (n = 370,000) | AID 686964, 2013; in the data active = inhibition above about 13%
Target sequence (Q9UBB5 whole entry, looked up, the tested form may be a part): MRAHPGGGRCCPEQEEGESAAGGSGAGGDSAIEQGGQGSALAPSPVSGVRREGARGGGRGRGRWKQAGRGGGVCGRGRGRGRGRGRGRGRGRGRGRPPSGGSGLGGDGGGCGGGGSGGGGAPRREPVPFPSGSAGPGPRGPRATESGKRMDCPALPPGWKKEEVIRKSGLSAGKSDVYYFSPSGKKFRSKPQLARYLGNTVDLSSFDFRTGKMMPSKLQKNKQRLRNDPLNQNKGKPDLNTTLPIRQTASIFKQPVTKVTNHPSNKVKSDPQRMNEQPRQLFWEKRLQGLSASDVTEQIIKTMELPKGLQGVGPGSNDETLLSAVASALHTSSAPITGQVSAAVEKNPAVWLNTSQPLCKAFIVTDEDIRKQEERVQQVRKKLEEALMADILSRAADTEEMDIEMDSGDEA
ASAP1 GAP inh: inhibitors of human ASAP1 ArfGAP activity, primary screen, biochemical, fluorescence polarization; Arf-GAP with SH3 domain, ANK repeat and PH domain-containing protein 1 (Homo sapiens), …; ASAP1-stimulated ARF1 GTP hydrolysis, GDP FP detection; inhibition, % at 16.5 µM; actives 0.19% (n = 360,000); in the data active = inhibition above about 25%;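 note: 0% = vehicle with enzyme and substrate and 100% = no enzyme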
TCR-CD3 inh: inhibitors of human TCR-CD3 interaction, primary screen, biochemical, fluorescence, TAMRA-labeled TCR probe | inhibition, % at 9.4 µM | actives 0.37% (n = 360,000);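 note: recombinant mutant TCR 2C K166C tagged with TAMRA read by polarization; 0% = receptor in buffer alone and 100% = receptor with positive control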
UHRF1 MBD2 ctr: UHRF1 methylated DNA binding inhibitors, primary screen, counter-screen for MBD2 inhibitor project, biochemical, TR-FRET, human UHRF1, single concentration; UHRF1 binding to methylated oligo; AID 687016, 2013; actives 0.75% (n = 370,000); inhibition, % at 4.4 µM; E3 ubiquitin-protein ligase UHRF1 (Homo sapiens), Q96T88; in the data active = inhibition above about 21%;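 note: UHRF1 SRA domain binding a hemimethylated CpG hairpin DNA probe; 0% = median of test compound wells and 100% = reference inhibitor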
ARFGAP1 inh: inhibitors of rat ARFGAP1 GAP activity, primary screen, biochemical, fluorescence polarization, GDP tracer; actives 0.26% (n = 360,000); ADP-ribosylation factor GTPase-activating protein 1 (Rattus norvegicus), Q62848; inhibition, % at 16.5 µM; AID 651572, 2012; Arfgap1-stimulated ARF1 GTP hydrolysis, GDP FP detection;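 active = inhibition above a per-plate limit, mean inhibition of low control wells plus 3 SD, cut at about 25% in these data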;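 note: 0% = DMSO wells with enzyme and 100% = wells lacking Arfgap1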
Target sequence (Q62848 1-136 limits assumed): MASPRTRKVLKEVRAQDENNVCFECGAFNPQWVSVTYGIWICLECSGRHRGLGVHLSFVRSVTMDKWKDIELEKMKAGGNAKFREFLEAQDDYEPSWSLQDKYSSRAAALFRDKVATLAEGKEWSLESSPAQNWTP
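Material: rat Arfgap1 GAP domain (His6, aa 1-136), purified enzyme. Also added: human ARF1(Δ1-17)-GTP substrate. Compound dosing: 16.5 µM single point, 1.26% DMSO. Timing: enzyme reaction 120 min at 25 °C after 20 min preincubation. Signal: GDP detection by fluorescence polarization. Read-out basis: percent inhibition of GAP-stimulated GDP formation, scaled between DMSO and no-Arfgap1 medians.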
BSA probe FL: compounds interfering with TAMRA-BSA probe, counter-screen for TCR-CD3 interaction inhibitor project, biochemical, fluorescence, TAMRA-labeled BSA | shares compounds with TCR-CD3 inh | actives 10% (n = 1,200) | TAMRA-labeled BSA probe fluorescence counterscreen | inhibition, % at 9.4 µM; in the data active = inhibition above about 23%;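 note: 0% = buffer low control and 100% = reference high control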
TCR-CD3 conf: TCR-CD3 interaction inhibitors, retest, confirmation, biochemical, fluorescence, TAMRA-labeled TCR probe; shares compounds with TCR-CD3 inh; TAMRA-labeled TCR probe fluorescence binding assay; inhibition, % at 9.4 µM; actives 48% (n = 1,200); AID 652036, 2013
The depositor's hits bear a star; x = no result shown. Cut-off read from the data, not from the text of the source, unless noted: active = inhibition above about 19%; inactive = the rest.

SMILES | LEDGF integ inh | MBD2 DNA inh | ASAP1 GAP inh | TCR-CD3 inh | UHRF1 MBD2 ctr | ARFGAP1 inh | BSA probe FL | TCR-CD3 conf
O=C(NNC(=O)c1ccc2ccccc2c1)Nc1ccc(F)cc1 | -2.5 | 1.5 | 8.0 | 0.2 | 3.1 | 5.8 | x | x
C=C(C)CSc1nc2sc3c(c2c(=O)n1-c1ccccc1)CCN(C)C3 | 0.6 | -0.9 | 3.7 | 9.3 | -1.1 | -10.5 | x | x
CN(C)S(=O)(=O)c1cccc(NC(=O)COC(=O)c2cccc(S(=O)(=O)N3CCc4ccccc4C3)c2)c1 | -0.2 | -4.7 | 6.2 | 42.1* | -3.2 | 4.8 | 25.9* | 54.5*
O=C(c1ccco1)[C@@H]1[C@@H]2C(=O)N(c3ccc(Br)cc3)C(=O)[C@@H]2C2c3ccccc3C=CN21 (stereo not given in full) | 11.7 | -6.4 | 0.3 | 8.4 | -5.0 | -7.9 | x | x
COc1ccc(Cc2c(C(C)(C)C)nc3ccc(Cl)cn23)c(C)c1 | -2.5 | -3.9 | -1.8 | -0.6 | -0.7 | 12.5 | x | x
Cc1ccc[n+](-c2[nH]c(=O)sc2/C=N/NC(=O)c2ccccc2[O-])c1 | 2.5 | 1.2 | 16.2 | 19.2* | 0.5 | 5.1 | -13.7 | 1.0
Cc1cc(C(=O)N/N=C/c2cc(Cl)cc([N+](=O)[O-])c2O)c2ccccc2n1 | -9.5 | -6.6 | -4.8 | 36.0* | -9.4 | 0.3 | -12.9 | 38.8*
CCn1cc(Cl)c(C(=O)NNC(=O)CCn2ccc([N+](=O)[O-])n2)n1 | -0.8 | -2.8 | 14.0 | 3.5 | -3.4 | 10.6 | x | x
O=C(NOCc1ccccc1)OCc1ccccc1 | 1.4 | 4.1 | 0.5 | 0.6 | -0.4 | -0.5 | x | x
O=C(O)c1ccccc1/C=N/NC(=O)c1cc(-c2ccco2)nc2ccccc12 | 4.0 | 6.9 | -3.0 | 19.7* | 6.4 | 5.1 | -8.5 | 25.1*
O=Nc1[nH]c(=O)c(/C=C(\O)c2ccccc2)nc1NO | 3.0 | -8.5 | 15.0 | 29.7* | -5.9 | 4.7 | 7.1 | 35.8*
COc1cc2cc(C(=O)N/N=C/c3ccc(F)cc3)[nH]c2cc1OC | 4.2 | -4.9 | 1.7 | 7.5 | -4.0 | 4.8 | x | x
OC(c1cc(Cl)cc(Cl)c1)c1ncc(-c2ccccc2F)[nH]1 (stereo not given) | 7.0 | 0.7 | 16.6 | 2.6 | 1.2 | 13.5 | x | x
O=C(O)COc1ccc2c(c1)O/C(=C\c1cccs1)C2=O | 1.9 | -2.0 | 1.6 | 0.1 | -2.1 | 9.3 | x | x
Cc1ccc2c(c1)N(CC(=O)NC1CCCCC1C)C(=O)CO2 (stereo not given) | 0.4 | 2.3 | -2.5 | 2.3 | -0.1 | 2.0 | x | x
O=C(NNC(=O)OCc1ccccc1)OCc1ccccc1 | 0.4 | 4.0 | -17.4 | 111.4* | 3.9 | -9.8 | -7.7 | -3.0
O=C(N/N=C/c1cccc([N+](=O)[O-])c1O)C(O)(c1ccccc1)c1ccccc1 | -7.4 | -9.6 | 8.8 | 27.9* | -4.4 | -3.0 | -11.7 | 26.2*
COc1cccc(C(C(=O)NC2CCCCC2)N(Cc2ccco2)C(=O)c2ccccn2)c1 (stereo not given) | -1.1 | -7.0 | 7.6 | 3.2 | 7.0 | 1.8 | x | x
COC(=O)[C@]12C[C@H](CC(=O)N3CCOCC3)C(=O)N(Cc3ccco3)C1=C[C@H](C(C)C)O[C@@H]2C1CC1 | 6.6 | -6.5 | x | x | -0.5 | x | x | x
O=C1CC(=O)NC(SCC(=O)Nc2ccccc2[N+](=O)[O-])=N1 | 7.5 | 6.0 | -4.0 | 25.9* | 15.2 | -5.5 | -11.6 | 15.1
O=C(NNC(=O)C1CCN(S(=O)(=O)c2ccccc2)CC1)c1ccccc1O | -3.9 | -4.1 | 4.0 | 47.3* | -2.6 | -9.6 | 5.5 | 39.7*
Cc1ccn2cc(-c3ccc(O)c(O)c3)nc2c1 | 9.9 | 1.0 | 5.3 | 34.2* | 6.5 | 16.4 | -8.7 | 25.6*
CCO/C(C)=N/Oc1cccc(N(C)C)c1 | -2.1 | -3.6 | -1.9 | 25.9* | 28.6* | 5.6 | 10.4 | 2.5
COCc1cc(=O)n2[nH]c(-c3ccco3)cc2n1 | -2.8 | 3.7 | 5.0 | -3.7 | -1.5 | 10.4 | x | x
O=S(=O)(c1ccc2nc(-c3ccccc3)[nH]c2c1)N1CCN(c2cccc(Cl)c2)CC1 | 1.3 | -1.5 | 11.4 | 68.5* | 4.5 | -2.1 | 27.1* | 45.5*
SMILES | LEDGF integ inh | MBD2 DNA inh | ASAP1 GAP inh | TCR-CD3 inh | UHRF1 MBD2 ctr | ARFGAP1 inh | BSA probe FL | TCR-CD3 conf
CCOC(=O)C1CCN(CC(O)COCc2cccs2)CC1 (stereo not given) | 1.2 | 5.3 | 9.2 | 22.9* | 15.4 | 3.4 | -1.0 | -3.2
COc1ccc2c(c1)cc(C(=O)N/N=C/c1c(O)c(C(=O)O)cc3ccccc13)n2C | -2.5 | -2.0 | 18.7 | 36.6* | 2.1 | 6.5 | -17.4 | 44.9*
CC(C)(C)OC(=O)NC(Cc1ccccc1)C(=O)NCCCC(=O)O (stereo not given) | -2.6 | -0.2 | 8.5 | -3.8 | -2.9 | 9.9 | x | x
O=C1Nc2ccccc2C1Cc1ccccc1 (stereo not given) | -1.1 | -5.5 | 9.7 | -2.3 | -0.4 | 2.0 | x | x
COc1cccc(/C=C2\Oc3cc(OCC(=O)N4CCCC4)ccc3C2=O)c1OC | -0.8 | 2.6 | 11.8 | -8.4 | -2.0 | 3.9 | x | x
CN(c1ccccc1)S(=O)(=O)c1ccc(Cl)c(C(=O)Nc2ccc(-c3nc4ccccc4[nH]3)cc2)c1 | -1.6 | 4.7 | -6.9 | 59.9* | 1.4 | 1.5 | 26.9* | 54.3*
C/C(=N\NC(=S)NCCc1ccccc1)c1ccc(O)cc1O | -4.9 | -0.1 | 11.6 | 27.8* | -0.2 | 9.5 | -16.4 | 7.6
COc1ccc(C(=O)NNC(=S)NC(=O)c2cccnc2)cc1 | -0.8 | 3.2 | -13.8 | 38.4* | -0.8 | 3.6 | 1.4 | 37.3*
CCn1c(=O)c(C(=O)Nc2ncccc2O)c(O)c2ccccc21 | -2.5 | -9.3 | 2.0 | 34.2* | -6.6 | -2.1 | -2.3 | 15.0
O=C(O)c1cscc1-c1cccc2ccccc12 | -0.5 | -11.4 | 2.9 | 4.3 | -0.9 | 6.2 | x | x

High-throughput results as filed in PubChem BioAssay.
